Like-named read-outs stand apart in the source and are kept apart here.

Data set [1] has as its system male SD rats. Put plainly: Inferior vena cava. Format: in vivo. The conditions noted are these: rat.
Data set [2] relates to male CD-1 mice. Put plainly: Mouse iron-chloride-induced arterial thrombosis model. Format: in vivo.
For data set [3], the system named is thrombin generation. Put plainly: Thrombin generation assay. Type of data set: biochemical. The conditions noted are these: 70% human platelet-poor plasma, mean ± SD; for Cmax: read-out: Tmax EC2x (concentration of inhibitor required to double the time at which Cmax occurs).
The subject of data set [4] is male SD rats. The conditions noted are these: rat, cited from earlier work.
Data set [5] deals with male SD rats. Put plainly: Arteriovenous shunt. Type of data set: in vivo. The conditions noted are these: rat, 3 mg/kg infusion.
The test system of data set [6] is male SD rats. The conditions noted are these: rat, cited from earlier work. This is another data set of the same source.
For data set [7], the system named is male SD rats. The data set can be described thus: Platelet status in AV shunt model. Type of data set: in vivo. The conditions noted are these: rat, vehicle approximately 20%.
The subject of data set [8] is male CD-1 mice. The data set can be described thus: Thrombin-induced thromboembolism mouse model. The conditions noted are these: 4.5 mg/kg IV, 30 min observation, human α-thrombin 1.75 U/g. Format: in vivo. In short, it runs like this:
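Mice anaesthetised with 1:1 ketamine:xylazine. Test compound given by tail-vein injection; 30 s later human α-thrombin in PBS (1.75 U/g body weight) or PBS alone injected slowly. Mortality observed for 30 min; animals alive at 30 min scored as survivors and euthanised by cervical dislocation. Results expressed as percent survival; n = 12 per treatment group.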

Data set [9] has as its system TF-mediated platelet activation. Put plainly: In vitro platelet activation in whole blood. Format: cell-based, human. The conditions noted are these: mean ± SD.
For data set [10], the system named is thrombin-mediated platelet activation. The data set can be described thus: In vitro platelet activation in whole blood. Type of data set: cell-based. The conditions noted are these: read-out: EC50 inhibition of platelet activation, Rat blood—Thrombin; 20% whole blood; mean ± SD.
The test system is the same in data set [11]. The data set can be described thus: In vitro platelet activation in whole blood. Type of data set: cell-based, human. The conditions noted are these: mean ± SD.
Data set [12] has the same test system. Put plainly: In vitro platelet activation in whole blood. Format: cell-based. The conditions noted are these: read-out: EC50 inhibition of platelet activation, Mouse blood—Thrombin; 20% whole blood; mean ± SD.

What is called EC50 is the midpoint of the concentration-response curve. Turning to `COc1ccc(-n2nc(C(N)=O)c3c2C(=O)N(c2ccc(N4CCCCC4=O)cc2)CC3)cc1` [Apixaban, apixaban], the “inhibition of thrombus formation” value in [1] (3 mg/kg/infusion) was 90%; in [5], “about 90%”. The occlusion time in [2] (6 mg/kg infusion) was over 30 min. Further, the values for the 50% effective concentration (EC50) in data set [3] (read-out: Cmax EC50) and in [3] (read-out: ETP EC50) were 0.1 ± 0.1 µM and 0.47 ± 0.01 µM, respectively. In data set [3], the Cmax came out at 0.07 ± 0.04 µM. For the same compound, in data set [4] (3 mg/kg/infusion), the “inhibition of thrombus formation, literature value” is ~ 80%. Further, the “inhibition of thrombus formation, literature” value in data set [6] (ref 47 (Shumacher et al. 2010)) is on record as “about 60%”.

With `CC1CNc2c(cccc2S(=O)(=O)N[C@@H](CCCNC(=N)N)C(=O)N2CC[C@@H](C)C[C@@H]2C(=O)O)C1` (some centres unmarked) [Argatroban, argatroban], the “activated platelets (average over time points)” value in data set [7] (2 mg/kg IV) is on record as under 10%. The compound further yielded an occlusion time in data set [2] (4 mg/kg) of over 30 min. Besides, the “treated mice in which mortality was prevented” value in [8] was determined as 91%. Besides, the EC50 came out at 0.35 ± 0.14 µM in data set [3] (read-out: Cmax EC50) and 0.36 ± 0.162 µM in data set [3] (read-out: ETP EC50). Moreover, the Cmax in data set [3] stood at 0.454 ± 0.24 µM.

Turning to `[H]/N=C(/N)c1ccc(NCc2nc3cc(C(=O)N(CCC(=O)O)c4ccccn4)ccc3n2C)cc1` [Dabigatran, dabigatran], in data set [7] (0.1 mg/kg IV), the “activated platelets (average over time points)” value is recorded as under 10%. The EC50 is 0.029 ± 0.003 µM in [9] (read-out: EC50 inhibition of platelet activation, Human blood (76%)—TF, 76% whole blood); 0.023 ± 0.006 µM in data set [9] (read-out: EC50 inhibition of platelet activation, Human blood—TF, 20% whole blood); 0.027 ± 0.01 µM in data set [10]; 0.45 ± 0.45 µM in data set [3] (read-out: Cmax EC50); 0.31 ± 0.24 µM in data set [3] (read-out: ETP EC50); 0.014 ± 0.001 µM in [11] (read-out: EC50 inhibition of platelet activation, Human blood (76%)—Thrombin, 76% whole blood). For the same compound, the concentration for a half-maximal effect (EC50) in [11] (read-out: EC50 inhibition of platelet activation, Human blood—Thrombin, 20% whole blood) came out at 0.035 ± 0.01 µM; in [12] it was 0.021 ± 0.01 µM. The compound further showed an ED50 thrombus formation in data set [1] (IV administration) of 0.01 mg/kg. Moreover, the occlusion time in [2] (0.2 mg/kg) was over 30 min. Besides, the Cmax in [3] came out at 0.24 ± 0.24 µM. The “EC50 in AV shunt model, literature” value in [4] is reported as ~ 0.04 mg/kg. In addition, the “ED50, value published by the manufacturer” value in data set [6] (IV) is listed as 0.033 mg/kg.

Consider `O=C(NC[C@H]1CN(c2ccc(N3CCOCC3=O)cc2)C(=O)O1)c1ccc(Cl)s1` [Rivaroxaban, rivaroxaban], for which the EC50 in [3] (read-out: Cmax EC50) stood at 0.1 ± 0.1 µM; in data set [3] (read-out: ETP EC50), 0.31 ± 0.14 µM. Besides, the Cmax in [3] came out at 0.1 ± 0.03 µM. The “EC50 in AV shunt model, literature value” in data set [4] is 0.3 mg/kg.

(Values after publication PMC7936662 (Thrombosis research, 2020).)
